Published values of several laboratories.
Protocols differ between the studies behind these lines.
Target: Serine/threonine-protein kinase N2 (PKN2, Homo sapiens, UniProt Q16513)

CCCCN(CCCC)C(=O)CN1C[C@H](c2cc(OC)c3c(c2)OCO3)[C@@H](C(=O)O)[C@@H]1CC(C)(C)CCC gave a remaining binding of 100% (cell-free assay, competition with immobilised ligand; 1 µM).
Cc1ccc(C(=O)NCc2ccsc2)cc1C#Cc1cn(C(C)C)c2ncnc(N)c12 gave an activity vs control of 113% (enzyme activity, inhibitor; 1 µM).
N#CCCc1ccc2c(c1)-c1[nH]c3ccc([N+](=O)[O-])cc3c1CC(=O)N2 gave a remaining signal of 77.9% (cell-free assay; 0.5 µM).
The remaining signal of Cc1ccc(NC(=O)c2ccc(C)c(C(F)(F)F)c2)cc1C#Cc1nn(C2CCC(O)CC2)c2ncnc(N)c12 (stereo not shown) is reported as 97% (cell-free assay; 10 µM).
The inhibition of CNCc1ccc(-c2cc(-c3nc(-c4ccc(S(=O)(=O)C(C)C)cc4)cnc3N)on2)cc1 is reported as 82% (enzyme activity, inhibitor; 2 µM).
For CCCOc1ccc(OC)c(F)c1C(=O)c1ccc(C(=O)N[C@@H]2CNC[C@H]2NC(=O)c2ccc3[nH]ncc3c2)cc1, the remaining activity was -1% (enzyme activity, inhibitor; 10 µM).
With Cc1ccc(NC(=O)c2ccc(CN3CCN(C)CC3)cc2)cc1Nc1nc(-c2cccnc2)cs1 the remaining signal was 108% (cell-free assay; 0.5 µM).
The remaining activity of O=C(Nc1cnn(-c2csc(C(=O)NC3COC3)c2)c1)Nc1c(F)cccc1Cl is reported as 105% (enzyme activity, inhibitor; 5 µM).
Cc1cc(NC(=O)c2cccc3cc(-c4cccc5[nH]nc(N)c45)ccc23)ccc1F gave an activity vs control of 101% (enzyme activity, inhibitor; 0.1 µM).
CNC(=O)Nc1ccc2c(c1)CC[C@@]21OC(=O)N(CC(=O)N(Cc2ccc(F)cc2)[C@@H](C)C(F)(F)F)C1=O has a remaining binding of 97% (cell-free assay, competition with immobilised ligand; 1 µM).
For CNc1cc(Oc2cc(C(=O)Nc3cc(N4CCN(C)CC4)cc(C(F)(F)F)c3)ccc2C)ncn1, the inhibition was -99.7% (target engagement in cells, inhibitor, chemoproteomics; Huh-7; 1 µM).
CCN(CC)CCNC(=O)c1c(C)[nH]c(/C=C2\C(=O)Nc3ccc(F)cc32)c1C gave an inhibition of 69% (enzyme activity, inhibitor; 10 µM).
Cc1cnc(NC2CCOCC2)nc1-n1cnc(C(=O)NC(CN)c2cc(F)cc(Cl)c2)c1 (stereo not shown) has a remaining activity of 63% (enzyme activity, inhibitor, radiometric; 1 µM).
With Cn1c(=O)n(-c2ccc(C(C)(C)C#N)cc2)c2c3cc(-c4cnc5ccccc5c4)ccc3ncc21 the remaining activity was 74% (enzyme activity, inhibitor; 10 µM).
CC(C)(C)c1nc(-c2cccc(NS(=O)(=O)c3c(F)cccc3F)c2F)c(-c2ccnc(N)n2)s1 has a remaining activity of 78% (enzyme activity, inhibitor, radiometric; 1 µM).
For CCCCNc1ncc2c(-c3ccc(F)cc3)nn(C[C@H]3CC[C@H](N)CC3)c2n1, the inhibition was 2.9% (target engagement in cells, inhibitor, chemoproteomics; 20 mM).
CNC(=O)c1cc(Oc2ccc(NC(=O)Nc3ccc(Cl)c(C(F)(F)F)c3)cc2)ccn1 gave an inhibition of 20% (enzyme activity, inhibitor; 10 µM).
COc1cc(-c2cc(-c3ccc(N4CCNCC4)cc3)cnc2C)cc(OC)c1OC gave an inhibition of 1% (enzyme activity, inhibitor; 1 µM).
With COc1cc(Nc2cnc(C#N)c(O[C@H](C)CN(C)C)n2)ncc1-c1cnn(C)c1 the remaining activity was 86% (enzyme activity, inhibitor, radiometric; 10 µM).
With O=S(=O)(c1cccc2cnccc12)N1CCCNCC1 the remaining signal was 103% (cell-free assay; 0.5 µM).
FC(F)c1nc2ccccc2n1-c1nc(N2CCOCC2)nc(N2CCOCC2)n1 gave a remaining activity of 82% (enzyme activity, inhibitor; 10 µM).
CN(c1ncccc1CNc1nc(Nc2ccc3c(c2)CC(=O)N3)ncc1C(F)(F)F)S(C)(=O)=O gave an inhibition of 47% (enzyme activity, inhibitor; 1 µM).
The remaining binding of COc1ccc2c(O[C@@H]3C[C@H]4C(=O)N[C@]5(C(=O)O)CC5/C=C\CCCCC[C@H](NC(=O)OC5CCCC5)C(=O)N4C3)cc(-c3csc(NC(=O)C(C)C)n3)nc2c1C (stereo partly shown) is reported as 67% (cell-free assay, competition with immobilised ligand; 1 µM).
The remaining activity of Nc1nc(Nc2ccccc2)sc1C(=O)c1c(F)cccc1F is reported as 57% (enzyme activity, inhibitor; 10 µM).
O=C(NS(=O)(=O)c1ccc(NCC2CCOCC2)c([N+](=O)[O-])c1)c1ccc(N2CCN(Cc3ccc(C(F)(F)F)cc3-c3ccc(Cl)cc3)CC2)cc1Oc1cnc2[nH]ccc2c1 gave a remaining binding of 93% (cell-free assay, competition with immobilised ligand; 1 µM).
For Cn1c2c(c3ccc(Cl)c(Cl)c31)C(C#N)C1(CCCC1)NC2=O (stereo not shown), the ΔTm was 0 °C (thermal stability, DSF; 10 µM).
With Cc1cc(-n2nc(Cc3cc(F)cc(C(F)(F)F)c3)nc2C)ccc1C(N)=O the remaining binding was 100% (cell-free assay, competition with immobilised ligand; 1 µM).
With CN1CCC2(CC1)NC(=O)c1c(c3ccc(Cl)c(Cl)c3n1C)C2C#N (racemic) the ΔTm was 2.5 °C (thermal stability, DSF; 10 µM).
O=c1nc(-c2ccccn2)sc2ccccc12 gave a remaining binding of 100% (binding, competition with immobilised ligand; 1 µM).
With Cc1ccc(Nc2nccc(N(C)c3ccc4c(C)n(C)nc4c3)n2)cc1S(N)(=O)=O the inhibition was 19% (enzyme activity, inhibitor; 0.3 µM).
O=C(Nc1cnc(Oc2ccc(F)cc2)nc1)N1CCc2ncccc2[C@@H]1c1ccc(F)cc1 has a remaining binding of 78% (cell-free assay, competition with immobilised ligand; 1 µM).
For CN1CC(Oc2cnc(C#N)cc2-c2ccn3nc(NC(=O)C4CC4)cc3c2)C1, the inhibition was 15% (enzyme activity, inhibitor; 1 µM).
The remaining binding of Cc1cc(C)c(-n2ccn3nc(-c4cccnc4)cc23)cc1NC(=O)c1cc(C#N)cc(S(F)(F)(F)(F)F)c1 is reported as 100% (cell-free assay, competition with immobilised ligand; 0.1 µM).
COc1cc(/C=C/C(=O)CC(=O)/C=C/c2ccc(O)c(OC)c2)ccc1O has an activity vs control of 114% (enzyme activity, inhibitor; 1 µM).
